# Assay results gathered from unrelated publications.
# Each line is one published result; the experiments were not run side by side.
# Target: Casein kinase I isoform gamma-2 (CSNK1G2, Homo sapiens, UniProt P78368)
SMILES,effect on,mode,method,concentration,endpoint,value
O=c1[nH]c2ccccc2n1C1CCN(Cc2ccc(-c3[nH]c4cc5ncnc5cc4nc3-c3ccccc3)cc2)CC1,cell-free assay,,,0.5 µM,remaining signal,101%
Cc1nn(C)cc1-c1nc2c(N3CCN(Cc4ccc(Cl)cc4)CC3)c(Cl)cnc2[nH]1,binding,,competition with immobilised ligand,1 µM,remaining binding,96%
Cn1cncc1[C@@](O)(COc1ccc(C#N)cc1-c1ccc(OC(F)(F)F)cc1)c1ccc(C#N)cc1,cell-free assay,,competition with immobilised ligand,1 µM,remaining binding,64%
CC(C)(C)c1cc(C=C(C#N)C#N)cc(Br)c1O,enzyme activity,inhibitor,,0.5 µM,remaining activity,100%
Cn1cc(-c2cc(F)cc(N3CCn4c(cc5c4CCCC5)C3=O)c2CO)cc(Nc2ccc(N3CCN(C4COC4)CC3)cn2)c1=O,enzyme activity,inhibitor,,0.1 µM,inhibition,7%
COc1ncccc1-c1cnn2ccc(N3CCN(C(=O)OC(C)C)CC3)nc12,binding,,competition with immobilised ligand,1 µM,remaining binding,100%
Cn1cc(-c2cccc(N3CCc4c(sc5c4CC(C)(C)C5)C3=O)c2CO)cc(Nc2ccncn2)c1=O,enzyme activity,inhibitor,,1 µM,inhibition,6%
Nc1ncc(-c2nc(N3CCOCC3)nc(N3CCOCC3)n2)c(C(F)F)n1,binding,,competition with immobilised ligand,10 µM,remaining binding,85%
COc1cc(Nc2ncc(F)c(Nc3ccc4c(n3)NC(=O)C(C)(C)O4)n2)cc(OC)c1OC,binding,,competition with immobilised ligand,10 µM,inhibition,0%
